ChEMBL document CHEMBL4808210, “Mapping Chromone-3-Phenylcarboxamide Pharmacophore: Quid Est Veritas?” (J Med Chem, 2021)
pIC50: −log10 of the molar value. Active and inactive are the calls of the source. No cut-off for these calls is given here.

Columns and labels:
[1] = Solubility of the compound in phosphate buffer at > 10 uM; type: physicochemical
[2] = target: T1, Amine oxidase [flavin-containing] B (Homo sapiens, UniProt P27338); test: (§1) Inhibition of recombinant human MAO-B expressed in baculovirus infected BTI-TN- 5B1-4 insect cells using kynuramine as substrate preincubated for 10 mins in presence of substrate followed by enzyme addition and measured every minute for 30 mins by spectrophotometry analysis; type: cell-based
T1 sequence (P27338 whole entry): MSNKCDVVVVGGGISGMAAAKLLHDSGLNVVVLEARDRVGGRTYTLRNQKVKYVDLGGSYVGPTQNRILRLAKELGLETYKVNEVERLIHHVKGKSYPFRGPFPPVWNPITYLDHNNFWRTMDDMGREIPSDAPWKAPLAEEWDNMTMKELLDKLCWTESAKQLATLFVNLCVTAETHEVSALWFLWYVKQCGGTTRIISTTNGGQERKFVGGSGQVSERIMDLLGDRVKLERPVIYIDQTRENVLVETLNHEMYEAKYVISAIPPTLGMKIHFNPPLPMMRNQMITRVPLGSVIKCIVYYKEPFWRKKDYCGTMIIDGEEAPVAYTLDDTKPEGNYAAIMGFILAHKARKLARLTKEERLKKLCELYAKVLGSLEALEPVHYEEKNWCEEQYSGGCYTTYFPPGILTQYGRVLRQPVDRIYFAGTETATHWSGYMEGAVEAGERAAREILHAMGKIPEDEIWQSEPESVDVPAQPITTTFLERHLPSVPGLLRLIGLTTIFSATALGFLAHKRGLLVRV

MAO-A = target: T2, MAO-A (Homo sapiens, UniProt P21397); test: as §1, with “MAO-A” for “MAO-B”, “cells at 10 uM” for “cells”, “analysis relative to control” for “analysis”; settings: probe kynuramine, time 40 min
T2 sequence (P21397 whole entry): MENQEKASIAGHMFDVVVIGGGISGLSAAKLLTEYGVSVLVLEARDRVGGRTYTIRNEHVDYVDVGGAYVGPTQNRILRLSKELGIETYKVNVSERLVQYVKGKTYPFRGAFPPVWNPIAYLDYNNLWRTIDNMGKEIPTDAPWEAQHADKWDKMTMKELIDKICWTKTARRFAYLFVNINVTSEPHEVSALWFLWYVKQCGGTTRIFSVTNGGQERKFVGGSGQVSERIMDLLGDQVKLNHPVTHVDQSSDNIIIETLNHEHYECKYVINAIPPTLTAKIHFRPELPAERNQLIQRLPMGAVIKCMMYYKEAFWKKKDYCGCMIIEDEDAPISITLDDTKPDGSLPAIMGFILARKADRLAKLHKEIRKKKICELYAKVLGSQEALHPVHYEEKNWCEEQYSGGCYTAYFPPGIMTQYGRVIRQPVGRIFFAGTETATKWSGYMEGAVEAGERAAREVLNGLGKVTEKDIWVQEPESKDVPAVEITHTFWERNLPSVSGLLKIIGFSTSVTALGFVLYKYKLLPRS
Outline: (§2)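 Recombinant hMAO-A and hMAO-B were assayed with kynuramine as substrate. Percent inhibition was taken at 10 μM, the highest concentration tested. Where the hMAO-A IC₅₀ was not reached, it was taken as 10 μM.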

Homo sapiens = species: Homo sapiens; test: Selectivity index, ratio of IC50 for recombinant human MAO-A expressed in baculovirus infected BTI-TN- 5B1-4 insect cells to IC50 for recombinant human MAO-B expressed in baculovirus infected BTI-TN- 5B1-4 insect cells using kynuramine as substrate preincubated for 10 mins in presence of substrate followed by enzyme addition and measured every minute for 30 mins by spectrophotometry analysis; outline: as §2
SH-SY5Y [3] = test: Cytotoxicity against human SH-SY5Y cells assessed as effect on NR uptake at 1 to 10 uM measured after 24 hrs by neutral red uptake assay; type: cell-based; settings: dose 1-10 µM
Outline: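 Differentiated SH-SY5Y cells were exposed to compounds at 1 and 10 μM for 24 h. Lysosomal activity was read as neutral red dye uptake and compared with untreated cells. Mean ± SEM of at least three independent experiments run in triplicate.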

Caco-2 [4] = test: Cytotoxicity against human Caco-2 cells assessed as effect on cell viability at 1 to 10 uM measured after 24 hrs by MTT assay; type: cell-based; settings: caco-2, 24 h, dose 1-10 µM
Outline: (§3)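 Caco-2 cells, and SH-SY5Y cells first differentiated toward a dopaminergic-like phenotype, were treated for 24 h with compounds at 1 and 10 μM. Metabolic activity was read as MTT reduction to formazan, relative to untreated cells. Mean ± SEM of at least three independent experiments, each in triplicate.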

[5] = target: T3, Amine oxidase [flavin-containing] A (Homo sapiens, UniProt P21397); test: Inhibition of recombinant human MAO-A expressed in baculovirus infected BTI-TN- 5B1-4 insect cells using kynuramine as substrate preincubated for 10 mins in presence of substrate followed by enzyme addition and measured every minute for 30 mins by spectrophotometry analysis; outline: as §2
T3 sequence (P21397 whole entry): T2 sequence (P21397 whole entry)

HUVEC [6] = test: Cytotoxicity against HUVEC cells at 10 uM incubated for 24 to 48 hrs by Celltiter-Glo assay relative to control; type: cell-based; settings: human, time 24-48 hrs
Outline: (§4)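 Cells (HEK-293, HUVEC, MCF-7) exposed to test compounds at 10 μM for 24 h; cytotoxicity read in triplicate with a luminescence kit measuring intracellular ATP levels.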

HEK293 [7] = test: Cytotoxicity against HEK293 cells at 10 uM incubated for 24 to 48 hrs by Celltiter-Glo assay relative to control; type: cell-based; settings: human, hek293, 10 µM, time 24-48 hrs; outline: as §4
MCF7 [8] = test: Cytotoxicity against human MCF7 cells at 10 uM incubated for 24 to 48 hrs by Celltiter-Glo assay relative to control; type: cell-based; settings: mcf7, 10 µM, time 24-48 hrs; outline: as §4
HUVEC [9] = test: Cytotoxicity against HUVEC cells incubated for 24 to 48 hrs by Celltiter-Glo assay; type: cell-based, Homo sapiens
HEK293 [10] = test: Cytotoxicity against HEK293 cells incubated for 24 to 48 hrs by Celltiter-Glo assay; type: cell-based, Homo sapiens
MCF7 [11] = test: Cytotoxicity against human MCF7 cells incubated for 24 to 48 hrs by Celltiter-Glo assay; type: cell-based
hERG = hERG (Homo sapiens, UniProt Q12809); test: Inhibition of human ERG at 10 uM incubated for 2 hrs by fluorescence polarization assay relative to control
Sequence of hERG (Q12809 whole entry): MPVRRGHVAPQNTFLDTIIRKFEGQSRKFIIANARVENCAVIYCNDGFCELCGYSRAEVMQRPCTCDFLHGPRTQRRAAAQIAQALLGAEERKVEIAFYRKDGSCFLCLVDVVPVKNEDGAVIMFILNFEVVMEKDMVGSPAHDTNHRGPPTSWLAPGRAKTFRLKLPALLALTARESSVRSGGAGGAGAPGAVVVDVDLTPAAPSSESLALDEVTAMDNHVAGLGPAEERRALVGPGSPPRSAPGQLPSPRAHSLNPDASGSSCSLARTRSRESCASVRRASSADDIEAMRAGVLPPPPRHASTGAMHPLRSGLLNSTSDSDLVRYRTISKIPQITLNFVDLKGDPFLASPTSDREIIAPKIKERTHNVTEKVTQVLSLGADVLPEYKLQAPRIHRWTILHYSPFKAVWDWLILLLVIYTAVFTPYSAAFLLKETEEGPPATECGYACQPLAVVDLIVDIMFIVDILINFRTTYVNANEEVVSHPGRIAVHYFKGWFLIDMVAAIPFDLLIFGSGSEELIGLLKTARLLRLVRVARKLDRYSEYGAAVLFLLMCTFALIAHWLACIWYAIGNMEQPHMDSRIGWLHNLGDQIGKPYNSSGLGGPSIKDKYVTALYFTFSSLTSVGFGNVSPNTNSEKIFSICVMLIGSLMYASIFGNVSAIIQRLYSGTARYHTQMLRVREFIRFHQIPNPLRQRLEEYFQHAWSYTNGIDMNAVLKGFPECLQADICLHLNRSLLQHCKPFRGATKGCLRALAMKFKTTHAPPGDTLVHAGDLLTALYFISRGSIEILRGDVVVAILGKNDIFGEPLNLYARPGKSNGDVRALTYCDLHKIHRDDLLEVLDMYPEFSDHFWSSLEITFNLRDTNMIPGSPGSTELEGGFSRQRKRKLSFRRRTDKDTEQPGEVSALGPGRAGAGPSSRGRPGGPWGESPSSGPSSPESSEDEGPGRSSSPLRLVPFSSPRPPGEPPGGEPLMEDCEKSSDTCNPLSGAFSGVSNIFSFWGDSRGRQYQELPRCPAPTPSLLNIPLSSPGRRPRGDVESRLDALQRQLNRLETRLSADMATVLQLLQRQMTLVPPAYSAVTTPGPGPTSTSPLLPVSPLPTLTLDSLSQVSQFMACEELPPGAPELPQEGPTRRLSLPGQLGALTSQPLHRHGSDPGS
Outline: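 hERG binding was measured by fluorescence polarization, using a homogenized membrane preparation containing hERG plus a fluorescent tracer. A drop in FP signal from tracer displacement was read as inhibition. Compounds were tested at 10 μM.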

[12] = target: ATP-dependent translocase ABCB1 (Homo sapiens, UniProt P08183); test: Modulation of P-gp-mediated Rhodamine-123 efflux in human Caco-2 cells assessed as Rhodamine-123 accumulation at 10 uM pretreated for 30 mins in presence or absence of Zos followed by Rho-123 addition and measured after 90 mins by fluorescence spectroscopy; type: cell-based; settings: caco-2, 2 h, time 120 min
Sequence of ATP-dependent translocase ABCB1 (P08183 whole entry): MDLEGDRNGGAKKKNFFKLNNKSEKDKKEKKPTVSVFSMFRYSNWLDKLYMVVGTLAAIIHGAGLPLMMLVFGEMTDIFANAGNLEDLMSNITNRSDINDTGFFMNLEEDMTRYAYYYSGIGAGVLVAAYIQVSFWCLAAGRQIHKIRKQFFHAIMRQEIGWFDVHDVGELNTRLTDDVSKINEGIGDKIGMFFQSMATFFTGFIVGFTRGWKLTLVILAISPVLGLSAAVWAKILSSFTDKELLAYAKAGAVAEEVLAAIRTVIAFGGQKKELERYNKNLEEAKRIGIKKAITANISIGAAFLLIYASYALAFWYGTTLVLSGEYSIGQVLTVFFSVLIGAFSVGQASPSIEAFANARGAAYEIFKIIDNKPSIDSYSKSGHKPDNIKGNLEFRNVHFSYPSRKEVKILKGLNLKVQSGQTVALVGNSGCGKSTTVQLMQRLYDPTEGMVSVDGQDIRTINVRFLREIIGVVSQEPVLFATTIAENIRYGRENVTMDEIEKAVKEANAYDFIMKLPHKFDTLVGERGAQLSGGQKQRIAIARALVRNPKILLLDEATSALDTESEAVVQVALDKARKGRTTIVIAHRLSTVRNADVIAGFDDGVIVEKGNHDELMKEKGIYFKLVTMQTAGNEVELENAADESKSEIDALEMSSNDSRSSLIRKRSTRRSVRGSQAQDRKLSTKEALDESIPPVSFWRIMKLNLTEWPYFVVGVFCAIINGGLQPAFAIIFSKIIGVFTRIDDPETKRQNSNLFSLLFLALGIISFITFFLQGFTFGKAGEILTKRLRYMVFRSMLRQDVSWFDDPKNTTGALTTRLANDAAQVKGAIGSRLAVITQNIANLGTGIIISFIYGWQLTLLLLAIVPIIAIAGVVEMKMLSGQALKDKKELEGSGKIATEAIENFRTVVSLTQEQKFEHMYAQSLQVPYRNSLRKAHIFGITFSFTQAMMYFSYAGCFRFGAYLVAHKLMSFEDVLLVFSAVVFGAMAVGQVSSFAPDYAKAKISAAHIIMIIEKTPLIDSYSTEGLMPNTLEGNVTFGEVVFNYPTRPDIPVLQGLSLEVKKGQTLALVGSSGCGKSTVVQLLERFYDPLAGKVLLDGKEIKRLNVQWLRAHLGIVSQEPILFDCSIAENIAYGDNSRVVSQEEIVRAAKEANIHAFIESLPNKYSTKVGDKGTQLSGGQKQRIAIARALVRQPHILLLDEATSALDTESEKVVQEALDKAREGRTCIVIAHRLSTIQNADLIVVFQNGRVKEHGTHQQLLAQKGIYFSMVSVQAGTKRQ
Outline: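 Caco-2 cells were exposed to compounds at 10 μM during incubation with the P-gp substrate rhodamine 123 (5 μM). Zosuquidar served as the specific P-gp inhibitor. Cellular rhodamine 123 was read by fluorescence spectroscopy. Mean ± SEM of at least three independent experiments in triplicate.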

SH-SY5Y [13] = test: Protection against iron(III)-induced damage in human SH-SY5Y cells assessed as increase in lysosomal activity at 1 to 10 uM pretreated for 30 mins followed by iron(III) treatment at 1000 uM after 24 hrs by NR uptake assay; type: functional, cell-based; settings: dose 1-10 µM, time 24.5 hrs
Outline: (§5)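 Differentiated SH-SY5Y cells were pretreated with compounds at 1 or 10 μM for 30 min, then exposed to iron(III) at 1000 or 1500 μM for 24 h. Viability was read by neutral red uptake. Mean ± SD of three independent experiments, two-way ANOVA.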

SH-SY5Y [14] = test: Protection against iron(III)-induced damage in human SH-SY5Y cells assessed as increase in lysosomal activity at 1 to 10 uM pretreated for 30 mins followed by iron(III) treatment at 1500 uM after 24 hrs by NR uptake assay; type: functional, cell-based; settings: dose 1-10 µM, time 24.5 hrs; outline: as §5
Caco-2 [15] = test: Cytotoxicity against human Caco-2 cells assessed as reduction in cell viability at 10 uM measured after 24 hrs by MTT assay relative to control; type: cell-based; settings: caco-2, 24 h; outline: as §3
SH-SY5Y [16] = test: Cytotoxicity against human SH-SY5Y cells assessed as reduction in cell viability at 10 uM measured after 24 hrs by MTT assay relative to control; type: cell-based; outline: as §3
[17] = target: T1, Amine oxidase [flavin-containing] B; test: as §1, with “cells at 10 uM” for “cells”, “analysis relative to control” for “analysis”; settings: BTI-TN-5B1-4, human, 0.5 h, time 40 min; outline: as §2

O=C(Nc1ccc(Cl)c(Cl)c1)c1cc2ccccc2[nH]c1=O
solubility [1]: Insoluble

Cc1ccc(NC(=O)c2csc3ccccc3c2=O)cc1C
pIC50 [2]: 8.47 | inhibition at 0.5 h, 10 µM (MAO-A): 0.2% | Ratio IC50 (Homo sapiens): > 2990 | Activity (SH-SY5Y [3]): Non-Toxic | Activity (Caco-2 [4]): Non-Toxic

O=C(Nc1ccc(Cl)c(Cl)c1)c1cc2ccccc2oc1=O
solubility [1]: Insoluble

COc1ccc(NC(=O)C2=Cc3ccccc3OC2)cc1OC
pIC50 [2]: 5.54 | inhibition at 0.5 h, 10 µM (MAO-A): 20.2% | Ratio IC50 (Homo sapiens): > 3.48

O=C(Nc1ccc(Cl)c(Cl)c1)C1=Cc2ccccc2OC1
pIC50 [5]: 5.38 | pIC50 [2]: 8.50 | Ratio IC50 (Homo sapiens): 1300 | Activity (SH-SY5Y [3]): Non-Toxic | Activity (Caco-2 [4]): Non-Toxic | Activity (HUVEC [6]): 64.4% | Activity (HEK293 [7]): < 10% | Activity (MCF7 [8]): < 10% | pIC50 (HUVEC [9]; Homo sapiens, HUVEC, read-out: IC50): 5.08 | IC50 (HEK293 [10]): Not Active | IC50 (MCF7 [11]): Not Active | inhibition at 2 h, 10 µM (hERG): < 10% | Activity [12]: Not Active | Activity (SH-SY5Y [13]): inactive | Activity (SH-SY5Y [14]): inactive

O=C(Nc1cccc(Cl)c1)C1=Cc2ccccc2OC1
pIC50 [5]: 4.93 | pIC50 [2]: 7.58 | Ratio IC50 (Homo sapiens): 444 | Activity (SH-SY5Y [3]): Non-Toxic | Activity (Caco-2 [15]): 88.3%

Cc1ccc(NC(=O)c2cc3ccccc3oc2=O)cc1C
inhibition at 0.5 h, 10 µM (MAO-A): 26.8% | Activity (SH-SY5Y [16]): < 85% | Activity (SH-SY5Y [3]): Non-Toxic | Activity (Caco-2 [4]): Non-Toxic

Cc1ccc(NC(=O)c2cc3ccccc3[nH]c2=O)cc1C
inhibition at 0.5 h, 10 µM (MAO-A): 1.32% | inhibition at 10 µM [17]: 8.1%

Cc1ccc(NC(=O)c2coc3ccccc3c2=O)cc1C
Activity (SH-SY5Y [16]): < 85% | Activity (SH-SY5Y [3]): Non-Toxic | Activity (Caco-2 [4]): Non-Toxic | Activity (HUVEC [6]): < 10% | Activity (HEK293 [7]): < 10% | Activity (MCF7 [8]): < 10% | IC50 (HUVEC [9]; huvec): Not Active | IC50 (HEK293 [10]): Not Active | IC50 (MCF7 [11]): Not Active | inhibition at 2 h, 10 µM (hERG): < 10% | Activity [12]: Not Active | Activity (SH-SY5Y [13]): inactive | Activity (SH-SY5Y [14]): inactive

COc1ccc(NC(=O)C2COc3ccccc3C2)cc1OC (stereo unspecified)
inhibition at 0.5 h, 10 µM (MAO-A): 11.8% | inhibition at 10 µM [17]: 14%

O=C(Nc1ccc(Cl)c(Cl)c1)C1COc2ccccc2C1 (stereo unspecified)
pIC50 [2]: 7.10 | inhibition at 0.5 h, 10 µM (MAO-A): 16.4% | Ratio IC50 (Homo sapiens): > 127 | Activity (SH-SY5Y [3]): Non-Toxic | Activity (Caco-2 [4]): Non-Toxic
